Experimental data from ChEMBL document CHEMBL1127020, “3-Quinolinecarboxamides. A series of novel orally-active antiherpetic agents” (1993).
Values after ≈ are worked out from the molar mass of the structure shown. Active and inactive are the calls of the source. The calls are words filed in the database; no cut-off is given here.

How the values were obtained:
[1] = system: Human alphaherpesvirus 2; experiment: In vitro maximum tolerated level against herpes simplex virus-2 (HSV-2) by plaque-reduction assay in vero cells; format: functional
[2] = system: Human alphaherpesvirus 2; experiment: (§1) In vitro minimum inhibitory concentration against herpes simplex virus-2 (HSV-2) by plaque-reduction assay in vero cells; format: functional
[3] = system: Human alphaherpesvirus 2; experiment: In vivo maximum tolerated dose against herpes simplex virus-2 (HSV-2) by oral administration in female mice; format: functional
[4] = system: Human alphaherpesvirus 2; experiment: (§2) Minimum effective dose against herpes simplex virus-2 (HSV-2) by oral administration in female mice.; format: functional, organism-based
Outline: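 Swiss female ICR mice (13–15 g) infected intravaginally with HSV-2 (Curtis) at a dose set for 80% mortality. Compound suspended in 1% gum tragacanth/2% Tween 80, given intragastrically at serial 2-fold doses, 20 mice per dose, 2 h before infection then twice daily for 5 d. Mortality followed 14 d; MED = lowest dose with survival differing from placebo (Mantel-Cox, Breslow).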

[5] = system: Human alphaherpesvirus 2; experiment: as §1; format: functional, organism-based
Outline: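 Vero monolayers (2 days old, confluent; Hank's MEM + 5% inactivated FCS, 37 °C, 2% CO2) infected with ~80 PFU; after 1-h adsorption, overlay of M199/5% FCS with 1:150 human immune serum globulin plus serial 2-fold compound dilutions (1:200 from DMSO). 3 d incubation, glutaraldehyde fix, crystal violet stain, plaque count. MIC = lowest concentration giving 50% plaque reduction; mean of ≥2 experiments.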

[6] = system: Human alphaherpesvirus 2; experiment: as §2; format: functional; settings: Human alphaherpesvirus 2, po; read-out: MED

| MIC [5] | Compound | MTL [1] [µg/mL] | MIC [2] [µg/mL] | MTD [3] [mg/kg] | MED [4] | minimal effective dose [6] [mg/kg] |
| --- | --- | --- | --- | --- | --- | --- |
| – | CCn1cc(C(N)=O)c(=O)c2ccc(-c3cccnc3)cc21 | 50 | 12 (≈ 40.9 µM) | 100 | inactive | – |
| inactive | CCn1c(C)c(C(N)=O)c(=O)c2ccc(-c3ccncc3)cc21 | 50 | – | – | – | – |
| inactive | NC(=O)c1csc2cc(-c3ccncc3)ccc2c1=O | >100 | – | – | – | – |
| – | Cn1cc(C(N)=O)c(=O)c2ccc(-c3ccncc3)cc21 | >25 | 4.6 (≈ 16.5 µM) | 25 | inactive | – |
| – | CCn1cc(C(=O)NC)c(=O)c2ccc(-c3ccncc3)cc21 | >25 | 9 (≈ 29.3 µM) | 50 | – | 50 |
| – | CCn1c(=O)c(C(N)=O)c(O)c2ccc(-c3ccncc3)cc21 | 6.25 | 2.1 (≈ 6.79 µM) | 100 | – | 100 |
| inactive | CCn1cc(C2=NCCO2)c(=O)c2ccc(-c3ccncc3)cc21 | 12.5 | – | – | – | – |
| inactive | CCn1cc(C(N)=O)c(=O)c2ccc(-c3cnc(C)s3)cc21 | >100 | – | – | – | – |
| – | Cc1cc(-c2ccc3c(=O)c(C(N)=O)cn(-c4ccc(F)cc4)c3c2)on1 | >100 | 0.26 (≈ 0.716 µM) | >200 | inactive | – |
| – | NC(=O)c1c(O)c2ccc(-c3ccncc3)cc2n(-c2ccc(F)cc2)c1=O | >100 | 11 (≈ 29.3 µM) | – | – | – |
| inactive | NC(=O)c1cnc2cc(-c3ccncc3)ccc2c1O | 12.5 | – | – | – | – |
| inactive | CCn1cc(C(N)=O)c(=O)c2ccc(-n3ccnc3)cc21 | 50 | – | – | – | – |
| inactive | NC(=O)c1cn(CCO)c2cc(-c3ccncc3)ccc2c1=O | 50 | – | – | – | – |
| – | COc1ccc(-n2cc(C(N)=O)c(=O)c3ccc(-c4ccncc4)cc32)cc1 | >25 | 1.3 (≈ 3.5 µM) | 50 | inactive | – |
| – | Oc1nc2c(O)c3ccc(-c4ccncc4)cc3n(-c3ccc(F)cc3)c-2n1 | >100 | – | – | – | – |
| – | NC(=O)c1cn(-c2ccc(C(F)(F)F)cc2)c2cc(-c3ccncc3)ccc2c1=O | >100 | 1 (≈ 2.44 µM) | 50 | inactive | – |
| – | CCCCCn1cc(C(N)=O)c(=O)c2ccc(-c3ccncc3)cc21 | 6.25 | 4.8 (≈ 14.3 µM) | 50 | inactive | – |
| inactive | CCn1cc(C(N)=O)c(=O)c2ccc(-c3ccc(N)cc3)cc21 | 6.25 | – | – | – | – |
| – | NC(=O)c1cn(Cc2ccc(Cl)c(Cl)c2)c2cc(-c3ccncc3)ccc2c1=O | >100 | 1.7 (≈ 4.01 µM) | >100 | inactive | – |
| – | NC(=O)c1cn(-c2ccccc2)c2cc(-c3ccncc3)ccc2c1=O | 6.25 | 0.78 (≈ 2.28 µM) | 50 | – | 25 |

| MIC [5] | Compound | MTL [1] [µg/mL] | MIC [2] [µg/mL] | MTD [3] [mg/kg] | MED [4] | minimal effective dose [6] [mg/kg] |
| --- | --- | --- | --- | --- | --- | --- |
| – | CCn1cc(C(N)=O)c(=O)c2ccc(-c3ccccn3)cc21 | 25 | 14 (≈ 47.7 µM) | 100 | inactive | – |
| inactive | CCn1cc(C(=O)NCCO)c(=O)c2ccc(-c3ccncc3)cc21 | 25 | – | – | – | – |
| – | CCn1c(N)c(C(N)=O)c(=O)c2ccc(-c3ccncc3)cc21 | >12.5 | 9 (≈ 29.2 µM) | >100 | – | – |
| – | NC(=O)c1cn(-c2ccncc2)c2cc(-c3ccncc3)ccc2c1=O | >200 | 7.2 (≈ 21 µM) | 75 | – | 75 |
| – | CCCCn1cc(C(N)=O)c(=O)c2ccc(-c3ccncc3)cc21 | 6.25 | 5.2 (≈ 16.2 µM) | 50 | inactive | – |
| – | NC(=O)c1cn(-c2ccc(F)cc2)c2cc(-c3ccccc3)ccc2c1=O | 12.5 | 0.82 (≈ 2.29 µM) | >200 | inactive | – |
| – | CCn1cc(C(N)=O)c(=O)c2ccc(-c3ccncc3)cc21 | 12.5 | 6.5 (≈ 22.2 µM) | 50 | – | 50 |
| – | Cc1cc(-c2ccc3c(=O)c(C(N)=O)cn(-c4ccc(F)cc4)c3c2)sn1 | >100 | 0.25 (≈ 0.659 µM) | >100 | inactive | – |
| inactive | CCn1cc(C(=O)O)c(=O)c2ccc(-c3ccncc3)cc21 [ROSOXACIN] | >200 | – | – | – | – |
| – | Cc1ccc(-n2cc(C(N)=O)c(=O)c3ccc(-c4ccncc4)cc32)cc1C | >100 | 1 (≈ 2.71 µM) | >200 | inactive | – |
| – | CCn1cc(C(N)=O)c(=O)c2ccc(-c3c(C)cncc3C)cc21 | 12.5 | 9.9 (≈ 30.8 µM) | 25 | inactive | – |
| – | NC(=O)c1cn(-c2ccc(Br)cc2)c2cc(-c3ccncc3)ccc2c1=O | >12.5 | 0.47 (≈ 1.12 µM) | 50 | – | 50 |
| – | NC(=O)c1cn(-c2ccc(Cl)c(Cl)c2)c2cc(-c3ccncc3)ccc2c1=O | >100 | 0.52 (≈ 1.27 µM) | 100 | – | 50 |
| inactive | CCn1cc(C(N)=O)c(=O)c2ccccc21 | 50 | – | – | – | – |
| inactive | CCn1cc(C(=O)NOC)c(=O)c2ccc(-c3ccncc3)cc21 | 25 | – | – | – | – |
| inactive | CCn1cc(C(N)=O)c(=O)c2ccc(F)cc21 | 50 | – | – | – | – |
| – | NC(=O)c1cn(-c2ccc(Cl)cc2)c2cc(-c3ccncc3)ccc2c1=O | >25 | 0.4 (≈ 1.06 µM) | 100 | – | 50 |
| – | NC(=O)c1cn(C2CC2)c2cc(-c3ccncc3)ccc2c1=O | 25 | 4 (≈ 13.1 µM) | 25 | inactive | – |
| – | CCC(=O)c1c(O)c2ccc(-c3ccncc3)cc2n(-c2ccc(F)cc2)c1=O | – | > 100 | – | – | – |
| – | NC(=O)c1cn(-c2cccc(F)c2)c2cc(-c3ccncc3)ccc2c1=O | >25 | 0.71 (≈ 1.98 µM) | 50 | – | 50 |

| MIC [5] | Compound | MTL [1] [µg/mL] | MIC [2] [µg/mL] | MTD [3] [mg/kg] | MED [4] | minimal effective dose [6] [mg/kg] |
| --- | --- | --- | --- | --- | --- | --- |
| inactive | CCn1cc(C(N)=O)c(=O)c2ccc(-c3ccccc3)cc21 | 50 | – | – | – | – |
| inactive | CCCn1cc(C(N)=O)c(=O)c2ccc(-c3ccncc3)cc21 | 6.25 | – | – | – | – |
| inactive | CCn1cc(C2=NCCN2)c(=O)c2ccc(-c3ccncc3)cc21 | >100 | – | – | – | – |
| inactive | NC(=O)c1cn(-c2ccc(F)cc2)c2cc(Cl)ccc2c1=O | >12.5 | – | – | – | – |
| inactive | CCn1cc(C#N)c(=O)c2ccc(-c3ccncc3)cc21 | 100 | – | – | – | – |
| inactive | CCn1cc(C(N)=O)c(=O)c2ccc(I)cc21 | >100 | – | – | – | – |
| – | CCn1cc(C(N)=O)c(=O)c2ccc(-c3cc(C)no3)cc21 | >100 | 12 (≈ 40.4 µM) | >200 | inactive | – |
| inactive | CCn1cc(C(=O)NCCN)c(=O)c2ccc(-c3ccncc3)cc21 | >100 | – | – | – | – |
| – | NC(=O)c1cn(-c2ccc(F)cc2F)c2cc(-c3ccncc3)ccc2c1=O | 3.1 | 2.2 (≈ 5.83 µM) | <25 | inactive | – |
| inactive | CCn1cc(C(N)=O)c(=O)c2ccc(Cl)cc21 | >100 | – | – | – | – |
| – | Cc1ccc(-n2cc(C(N)=O)c(=O)c3ccc(-c4ccncc4)cc32)cc1 | >25 | 0.63 (≈ 1.77 µM) | 50 | inactive | – |
| – | CCn1cc(C(N)=O)c(=O)c2ccc(-c3ccno3)cc21 | 12.5 | 5 (≈ 17.6 µM) | >200 | inactive | – |
| inactive | NC(=O)c1cn(-c2ccc(F)cc2)c2cc(Br)ccc2c1=O | 6.25 | – | – | – | – |
| – | NC(=O)c1c(O)c2ccc(-c3ccncc3)cc2n2c1nc1ccccc12 | 0.4 | – | – | – | – |
| – | C=CCn1cc(C(N)=O)c(=O)c2ccc(-c3ccncc3)cc21 | 6.25 | 2.9 (≈ 9.5 µM) | <50 | inactive | – |
| inactive | CCn1cc(C(N)=O)c(=O)c2ccc(-c3ccc([N+](=O)[O-])cc3)cc21 | >100 | – | – | – | – |
| inactive | CCn1cc(C(=O)N(C)C)c(=O)c2ccc(-c3ccncc3)cc21 | >100 | – | – | – | – |
| inactive | CCn1cc(C(=O)NCCN(C)C)c(=O)c2ccc(-c3ccncc3)cc21 | >100 | – | – | – | – |
| inactive | CC(C)(C)c1ccc(-n2cc(C(N)=O)c(=O)c3ccc(-c4ccncc4)cc32)cc1 | >25 | – | – | – | – |

| Compound | MIC [5] | MTL [1] [µg/mL] | MIC [2] [µg/mL] | MTD [3] [mg/kg] | MED [4] | minimal effective dose [6] [mg/kg] |
| --- | --- | --- | --- | --- | --- | --- |
| CCn1cc(C(N)=O)c(=O)c2ccc(N3CCN(C)CC3)cc21 | inactive | 50 | – | – | – | – |
| NC(=O)c1cn(-c2ccccc2F)c2cc(-c3ccncc3)ccc2c1=O | inactive | 1.6 | – | 100 | inactive | – |
